Assay results of several laboratories.
Compare with care: the assays were run in different laboratories.
Cell line: CCRF-CEM
Effect on: cell growth or viability

Compound | assay | setting | IC50 [µM]
COC(=O)c1cc(-c2cc(OC)ccc2OC)sc1N |  | 48 h | 30
O=C1C(=Cc2ccccc2)CN(C(=O)CCCCCCC(=O)N2CC(=Cc3ccccc3)C(=O)C(=Cc3ccccc3)C2)CC1=Cc1ccccc1 |  | 72 h | 2.28
COC(=O)c1cc(CCc2ccccc2OC)sc1N |  | 48 h | 1.2
O=C(CN1C(=O)SC(=Cc2ccccc2)C1=O)Nc1ccc(Cl)cc1C(F)(F)F | MTT | 48 h | 47.5
CCC[C@H](Nc1nc(-c2ccc(NC(=O)NCC)c(OC)c2)ncc1C)c1cccnc1 | fluorescence | 72 h | 0.0036
CC(=O)O[C@H]1C(=O)[C@@]2(C)[C@H]([C@H](OC(=O)c3ccccc3)[C@]3(O)C[C@H](OC(=O)[C@H](O)[C@@H](NC(=O)c4ccccc4)c4ccccc4)C(C)=C1C3(C)C)[C@]1(OC(C)=O)CO[C@@H]1C[C@@H]2O | MTT | 48 h | 0.31
O=C1C(=Cc2ccccc2)CN(C(=O)CCCC(=O)N2CC(=Cc3ccccc3)C(=O)C(=Cc3ccccc3)C2)CC1=Cc1ccccc1 |  | 72 h | 2.03
O=C(CN1C(=O)SC(=Cc2ccc(F)cc2)C1=O)Nc1ccc(Cl)cc1C(F)(F)F | MTT | 48 h | 38
CCOC(=O)c1cc(CCc2ccccc2OC)sc1N |  | 48 h | 20
COc1ccccc1C(=O)c1cc2c(-c3ccccc3)c(OC)ccc2o1 |  | 72 h | > 50
O=C1C(=Cc2ccccc2)CN(C(=O)CC(=O)N2CC(=Cc3ccccc3)C(=O)C(=Cc3ccccc3)C2)CC1=Cc1ccccc1 |  | 72 h | 0.2
COc1cc(OC)cc(C(=O)c2cc3c(-c4ccccc4)c(OC)ccc3o2)c1 |  | 72 h | > 50
COc1ccc(CCc2cc(C#N)c(N)s2)cc1 |  | 48 h | 7.2
O=C1C(=Cc2ccccc2)CN(C(=O)C=CC(=O)N2CC(=Cc3ccccc3)C(=O)C(=Cc3ccccc3)C2)CC1=Cc1ccccc1 |  | 72 h | 7.75
COc1ccccc1C(=O)c1cc2c(-c3ccccc3)c(O)ccc2o1 |  | 72 h | 19
O=C1NC(=NCc2cccs2)S/C1=C\c1ccc2ncccc2c1 |  |  | 2.5
COc1ccc(OC)c(-c2cc(C#N)c(N)s2)c1 |  | 48 h | 12
COc1ccc(C(=O)c2cc3c(-c4ccccc4)c(O)ccc3o2)cc1 |  | 72 h | 0.88
COc1ccccc1CCc1cc(C#N)c(N)s1 |  | 48 h | 6.8
CCc1ccc(CCOc2ccc(CC3SC(=O)NC3=O)cc2)nc1 (stereo not shown) | MTT | 48 h | 17.9
COc1ccc(/C=C\c2cc(OC)c(OC)c(OC)c2)cc1O |  | 72 h | 0.0018
COc1ccc(OC)c(CCc2cc(C#N)c(N)s2)c1 |  | 48 h | 0.035
